Sampled rows, rich in hits. Any-hit rate of the full collection: about 1.1%.
CDK5 p35 inh: CDK5/p35 (human) kinase inhibition | Q00535+Q15078 | Recombinant CDK5/p35, ADP-Glo luminescence, 60 min | inhibition, % at 10 µM | 0.01% of 330,000 active | AID 488839;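 active means highest replicate inhibition of at least 50% and at least 75% of replicates reaching 50%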;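 further: plate controls were DMSO neutral control for no effect and GW8510 at 10 µM for full effect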
SR-BI HDL uptake: inhibitors of mouse SR-BI mediated HDL lipid uptake; Q61009; ldlA[mSR-BI] CHO cells, DiI-HDL uptake fluorescence, 3 h; inhibition, % at 12.5 µM; 0.96% of 320,000 active; AID 488896;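 active means mean replicate inhibition of at least 70% and a set share of replicates each scoring 70 or more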;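 further: 0% = median of neutral control wells and 100% = median of positive control wells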
GSK3A inh: human GSK-3 alpha kinase inhibition; 0.1% of 320,000 active; ADP-Glo luminescence, 60 min; AID 2650; inhibition, % at 10 µM; P49840;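 active means more than half of replicates show inhibition above 20%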;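 further: GST-tagged GSK-3 alpha with peptide substrate and 25 µM ATP; 0% = DMSO neutral wells and 100% = GW8510 positive control wells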
SR-BI DiI-HDL act: enhances SR-BI lipid uptake from DiI-HDL | 0.096% of 320,000 active | activation, % at 12.5 µM | CHO ldlA[mSR-BI] cells, DiI-HDL uptake fluorescence, 3 h; 100 = double the neutral-control signal;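 active means mean replicate activation of at least 60% and every replicate at or above 60%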;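 further: 0% = median plate neutral-control signal and 100% = twice that signal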
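Material: SR-BI-overexpressing, LDLR-lacking CHO cells | Dosing: Single compound concentration, delivered by pin transfer | Probe or stimulus: Labelled HDL, 10 µg/mL | Signal: Bottom-read cell fluorescence after medium removal, ex 550/em 595 nm | Schedule: 3 h, 37 °C | Evaluation: HDL uptake via cellular fluorescence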
GSK3B inh: blocks human GSK3beta kinase activity. GST-GSK3beta kinase, ADP-Glo luminescence, 60 min; active compounds read low. AID 2097. activity score (negative = inhibition), % at 10 µM. 0.038% of 300,000 active;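 active means more than half of replicate wells score below -50%, meaning over 50% inhibition versus plate controls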;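 further: 0% = median DMSO wells and -100% = median GW8510 positive control wells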
Target sequence (P49841 whole entry, looked up): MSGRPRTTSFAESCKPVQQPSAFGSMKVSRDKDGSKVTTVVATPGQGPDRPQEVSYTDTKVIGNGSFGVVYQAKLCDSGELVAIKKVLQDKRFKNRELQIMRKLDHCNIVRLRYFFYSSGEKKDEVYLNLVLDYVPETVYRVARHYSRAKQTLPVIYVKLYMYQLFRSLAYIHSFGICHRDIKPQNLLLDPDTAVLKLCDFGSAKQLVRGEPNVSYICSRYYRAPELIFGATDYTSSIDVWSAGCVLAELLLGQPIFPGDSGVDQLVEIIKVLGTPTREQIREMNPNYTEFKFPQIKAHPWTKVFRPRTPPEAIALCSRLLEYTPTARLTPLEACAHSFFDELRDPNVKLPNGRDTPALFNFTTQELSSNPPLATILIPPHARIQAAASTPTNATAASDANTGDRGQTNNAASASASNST
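Test system: GST-fused GSK3beta enzyme, cell-free | Quantity: 1.6 ng GST-GSK3beta enzyme per well | Reagent: 25 µM ATP with peptide substrate | Schedule: 60 min enzyme reaction, room temperature | Signal: Luminescent ADP-Glo measurement of ADP formed | Read-out basis: Score relative to plate controls | Control set: DMSO and 20 µM GW8510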
Active calls of the source: *; . = not tested or not shown.

SMILES | CDK5 p35 inh | SR-BI HDL uptake | GSK3A inh | SR-BI DiI-HDL act | GSK3B inh
CC(=O)c1c(C)[nH]c(C(=O)Nc2ccc(Cl)c(S(=O)(=O)N(C)C)c2)c1C | 0 | 82* | 2 | -82 | -5
CSCCC(=O)N1CCC(n2nccc2NC(=O)CCc2ccccc2)CC1 | 2 | 15 | . | -15 | 3
N/C(CC(=O)Nc1cccc(C(F)(F)F)c1)=N/O | 1 | -89 | -1 | 89* | 1
COc1cc(NC(=O)c2ccco2)c(OC)cc1NC(=O)Nc1ccccc1Cl | 1 | 94* | -2 | -94 | 5
C=CCNc1nc(Nc2ccc([N+](=O)[O-])cc2)nc(N2CCCC2)n1 | -1 | 76* | . | -76 | -4
COc1ccc(C(=O)Nc2oc(-c3ccccc3)c(-c3ccccc3)c2C#N)cc1OC | 0 | 82* | -1 | -82 | 0
CC(=O)c1c(C(C)=O)c(C)n(-c2nc(-c3ccc(C)c(C)c3)c(C)s2)c1C | 0 | 76* | . | -76 | -5
O=C(N/N=C/c1ccc(O)c(O)c1O)/C(=C/c1ccc([N+](=O)[O-])cc1)NC(=O)c1ccccc1 | 0 | 98* | 2 | -98 | 1
COc1cc(OC)cc(C(=O)NC(=S)Nc2cc3oc4ccccc4c3cc2OC)c1 | 0 | 81* | -1 | -81 | 0
COc1ccc(C)cc1NC(=O)CCCNC(=O)Cn1cnc2sc(C)c(C)c2c1=O | 0 | 78* | 0 | -78 | -1
Cc1c(C#N)c(O)[nH]c(=O)c1N=Nc1ccc(S(N)(=O)=O)cc1 | 12 | 8 | 79* | -8 | -76*
O=C(NNC(=O)c1cc(Cl)ccc1O)c1ccc(NS(=O)(=O)c2cccs2)cc1 | -1 | 119* | -1 | -119 | -1
Cc1nc2sc(C#N)c(N)c2c2c1CCCC2 | 1 | 3 | 12 | -3 | 3
COc1ccc(CN2CCC(C(=O)c3ccc(Cl)cc3)CC2)cc1 | -6 | 16 | -1 | -16 | 2
COc1ccc(C2=CC(=O)CC(C)(C)C2)cc1OC | 0 | 21 | 3 | -21 | .
CCc1c(C)[nH]n(-c2nc(-c3ccccc3)cs2)c1=O | 0 | 8 | 0 | -8 | 0
Cc1ccnc(SC2CC(=O)N(c3ccc(F)cc3)C2=O)n1 (configuration not stated) | -2 | -344 | -2 | 344* | 1
O=C(CNC(=O)c1ccc(S(=O)(=O)N2CCCC2)cc1)N/N=C/c1ccccc1 | -1 | 45 | -1 | -45 | 1
COc1cc(C(=O)Nc2ccc3c(c2)Cc2ccccc2-3)cc(OC)c1OC | 2 | 39 | . | -39 | -1
S=C(NCc1ccccc1)N1CCN(c2ccccc2)CC1 | -1 | -78 | -2 | 78* | 2
Cc1cc(Br)ccc1-n1[nH]c(C)c(C=Nc2cccc3nsnc23)c1=O | 0 | 77* | 4 | -77 | 0
COc1ccc(OC)c(C(=O)c2coc3ccc(O)c(CN(C)C)c23)c1 | 1 | 22 | 0 | -22 | 3
Nc1c(C(=O)O)ccc2c1C(=O)c1ccccc1C2=O | 4 | -16 | 58* | 16 | -21
CC(Sc1cccc[n+]1[O-])C(=O)NC1CCCCC1C (configuration not stated) | 1 | -15 | -1 | 15 | .
Cc1ccc(S(=O)(=O)N(C)c2ccc(OCC(=O)NCC3(N(C)C)CCCCC3)cc2)cc1 | -3 | 83* | -1 | -83 | -1
SMILES | CDK5 p35 inh | SR-BI HDL uptake | GSK3A inh | SR-BI DiI-HDL act | GSK3B inh
CCN1CCN(C(=O)c2cnn3c(C(F)F)cc(-c4ccc(C)cc4)nc23)CC1 | 0 | 28 | 2 | -28 | 0
COc1ccc(CN2CCN(C(=O)C3CCN(S(=O)(=O)c4cccs4)CC3)CC2)c(OC)c1OC | 1 | 76* | -4 | -76 | 5
C/C(=N/NC(=O)c1ccncc1)c1ccc(NC(=O)c2ccc(Cl)cc2Cl)cc1 | -3 | 31 | -4 | -31 | 0
CC1(C)C(=O)OC(c2c(F)c(F)c(F)c(F)c2F)C2(CCCCC2)C1=O (configuration not stated) | -1 | 77* | 7 | -77 | -1
Cc1ccccc1Oc1ccc2c(c1)[C@@H]1C[C@H](N(C)C(=O)c3ccc(C#N)cc3)[C@H]([C@H](C)O)C(=O)N1CC2 | -2 | -15 | . | 15 | .
COc1cc(OC)c(OC)cc1/C=N/NC(=O)c1cccc(S(=O)(=O)N2CCOCC2)c1 | -1 | 60 | 2 | -60 | 0
COc1ccc(NC(=O)Nc2ccccc2F)cc1Cl | 0 | 2 | -2 | -2 | -2
Cc1sc2ncnc(N/N=C/c3ccccc3O)c2c1C | 1 | 116* | -1 | -116 | 0
O=S(=O)(c1cccc(-c2csc(-c3ccccc3)n2)c1)N1CCOCC1 | -3 | 17 | -3 | -17 | -9
COc1cc(NC(=S)NC(=O)c2ccc(C)cc2C)ccc1NC(=O)c1cccs1 | -2 | 32 | -6 | -32 | 1
O=C(Nc1nc2ccccc2s1)c1cc(-c2ccccc2)nn1-c1ccccc1 | 0 | 66 | -2 | -66 | -3
CCN1CCSc2ccc(C(=O)Nc3ccc(NC(C)=O)cc3)cc21 | 1 | 80* | 4 | -80 | -4
CCCCC(c1nnnn1CC1CCCO1)N1CCN(c2ccccc2)CC1 (configuration not stated) | -2 | 7 | 1 | -7 | -3
COc1ccc(N2CCN(C(=O)Cn3nnc(-c4ccc(N(C)C)cc4)n3)CC2)cc1 | . | . | 0 | . | -2
O=C(NCCCN1CCCC1=O)c1ccc(Cl)c(S(=O)(=O)N2CCCCC2)c1 | 2 | -12 | -4 | 12 | .
CCOC(=O)c1ccc(N/C=C\C(=O)c2cccc(OC)c2)cc1 | -3 | 18 | 0 | -18 | 0
O=C(CSc1nnc(NC2CCCCC2)s1)Nc1ccc2c(c1)C(=O)c1ccccc1C2=O | -1 | 73* | 0 | -73 | 0
Cc1nc(NCCc2ccccc2F)c(C#N)c(C)c1[N+](=O)[O-] | 1 | 74* | 2 | -74 | 16
CC(O)CN(CC(C)O)c1ccc2c(c1)Cc1cc([N+](=O)[O-])ccc1-2 (configuration not stated) | 2 | 89* | . | -89 | .
O=C(O)c1nn(Cc2ncc(-c3cccc(Cl)c3)o2)c(=O)c2ccccc12 | -2 | -1 | 5 | 1 | -1
CCCOc1ccc(C(=O)NCC(c2ccco2)N(C)C)cc1 (configuration not stated) | 0 | -20 | -1 | 20 | 0
O=[N+]([O-])c1ccc(N/N=C/c2ccc(O)c(O)c2O)c(S(=O)(=O)N2CCOCC2)c1 | 2 | 108* | . | -108 | 3
Cc1c(NC(=O)c2ccc(S(=O)(=O)N(C)C)cc2)cccc1-n1cnnn1 | -4 | 5 | -1 | -5 | .
Cc1cc(C)c2nc(NNC(=O)c3ccc(S(=O)(=O)N4CCCC(C)C4)cc3)sc2c1 (configuration not stated) | 0 | 115* | -2 | -115 | -4
Cc1cc(NC(=O)c2cncc(Br)c2)ccc1NC(=O)c1cc2ccccc2o1 | 2 | 97* | 0 | -97 | -1
Cc1ccc(SCc2c(C(=O)N/N=C/c3ccc4c(c3)OCO4)nnn2-c2nonc2N)cc1 | 0 | 6 | -2 | -6 | 3
